Laboratory results taken from ChEMBL document CHEMBL1811814, “Synthesis and evaluation of indole, pyrazole, chromone and pyrimidine based conjugates for tumor growth inhibitory activities--development of highly efficacious cytotoxic agents” (Eur J Med Chem, 2010).

Tests used:
Assay type in all cases: functional
Design in all cases: scale not given: the % may be the effect or the level left
CCRF-CEM = assay: Growth inhibition of human CCRF-CEM cells assessed tumor cell growth at 10^-5 M
Summary of the method: (§1)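 NCI 60-human-tumor-cell-line panel screen. Each compound was tested at a single concentration of 10^-5 M, and percent growth of tumor cells was recorded for each cell line. Growth inhibition was expressed from these percent-growth values.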

HL-60(TB) = assay: Growth inhibition of human HL-60(TB) cells assessed tumor cell growth at 10^-5 M
Summary of the method: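 HL-60(TB), part of the 60-line panel, tested at a single concentration of 10^-5 M. The read-out is percent tumor cell growth relative to untreated growth.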

K562 = assay: Growth inhibition of human K562 cells assessed tumor cell growth at 10^-5 M; summary of the method: as §1
MOLT-4 = assay: Growth inhibition of human MOLT4 cells assessed tumor cell growth at 10^-5 M; summary of the method: as §1
[1] = Growth inhibition of human […] cells assessed tumor cell growth at 10^-5 M; summary of the method: as §1
SR = assay: Growth inhibition of human SR cells assessed tumor cell growth at 10^-5 M
Summary of the method: (§2)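 Single-dose screen at 10^-5 M across the 60 human tumor cell line panel, run to NCI standards. The value is the percent growth of each cell line in the presence of compound. Compounds active at this dose moved on to five-concentration testing (10^-4 to 10^-8 M).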

A549 = assay: Growth inhibition of human A549 cells assessed tumor cell growth at 10^-5 M; summary of the method: as §1
EKVX = assay: Growth inhibition of human EKVX cells assessed tumor cell growth at 10^-5 M; summary of the method: as §1
HOP-62 = assay: Growth inhibition of human HOP62 cells assessed tumor cell growth at 10^-5 M; summary of the method: as §1
HOP-92 = assay: Growth inhibition of human HOP92 cells assessed tumor cell growth at 10^-5 M; summary of the method: as §1
NCI-H226 = assay: Growth inhibition of human NCI-H226 cells assessed tumor cell growth at 10^-5 M; summary of the method: as §1
NCI-H23 = assay: Growth inhibition of human NCI-H23 cells assessed tumor cell growth at 10^-5 M; summary of the method: as §1
NCI-H322M = assay: Growth inhibition of human NCI-H322M cells assessed tumor cell growth at 10^-5 M; summary of the method: as §1
NCI-H460 = assay: Growth inhibition of human NCI-H460 cells assessed tumor cell growth at 10^-5 M; summary of the method: as §1
NCI-H522 = assay: Growth inhibition of human NCI-H522 cells assessed tumor cell growth at 10^-5 M; summary of the method: as §1
COLO 205 = assay: Growth inhibition of human COLO205 cells assessed tumor cell growth at 10^-5 M; summary of the method: as §1
HCC 2998 = assay: Growth inhibition of human HCC2998 cells assessed tumor cell growth at 10^-5 M; summary of the method: as §1
HCT-116 = assay: Growth inhibition of human HCT116 cells assessed tumor cell growth at 10^-5 M; summary of the method: as §1
HCT-15 = assay: Growth inhibition of human HCT15 cells assessed tumor cell growth at 10^-5 M; summary of the method: as §1
HT-29 = assay: Growth inhibition of human HT-29 cells assessed tumor cell growth at 10^-5 M; summary of the method: as §1
KM12 = assay: Growth inhibition of human KM12 cells assessed tumor cell growth at 10^-5 M; summary of the method: as §1
SW-620 = assay: Growth inhibition of human SW620 cells assessed tumor cell growth at 10^-5 M; summary of the method: as §2
SF-268 = assay: Growth inhibition of human SF268 cells assessed tumor cell growth at 10^-5 M; summary of the method: as §1
SF-295 = assay: Growth inhibition of human SF295 cells assessed tumor cell growth at 10^-5 M; summary of the method: as §1
SF-539 = assay: Growth inhibition of human SF539 cells assessed tumor cell growth at 10^-5 M; summary of the method: as §1
SNB-19 = assay: Growth inhibition of human SNB19 cells assessed tumor cell growth at 10^-5 M; summary of the method: as §2
SNB-75 = assay: Growth inhibition of human SNB75 cells assessed tumor cell growth at 10^-5 M; summary of the method: as §2
U-251 = assay: Growth inhibition of human U251 cells assessed tumor cell growth at 10^-5 M; summary of the method: as §2
LOX IMVI = assay: Growth inhibition of human LOXIMVI cells assessed tumor cell growth at 10^-5 M; summary of the method: as §1
Malme-3M = assay: Growth inhibition of human MALME-3M cells assessed tumor cell growth at 10^-5 M; summary of the method: as §1
M14 = assay: Growth inhibition of human M14 cells assessed tumor cell growth at 10^-5 M; summary of the method: as §1
MDA-MB-435 = assay: Growth inhibition of human MDA-MB-435 cells assessed tumor cell growth at 10^-5 M; summary of the method: as §1
SK-MEL-2 = assay: Growth inhibition of human SK-MEL-2 cells assessed tumor cell growth at 10^-5 M; summary of the method: as §1
SK-MEL-28 = assay: Growth inhibition of human SK-MEL-28 cells assessed tumor cell growth at 10^-5 M; summary of the method: as §1
SK-MEL-5 = assay: Growth inhibition of human SK-MEL-5 cells assessed tumor cell growth at 10^-5 M; summary of the method: as §1
UACC-257 = assay: Growth inhibition of human UACC257 cells assessed tumor cell growth at 10^-5 M; summary of the method: as §2
UACC-62 = assay: Growth inhibition of human UACC62 cells assessed tumor cell growth at 10^-5 M; summary of the method: as §2
IGROV-1 = assay: Growth inhibition of human IGROV1 cells assessed tumor cell growth at 10^-5 M; summary of the method: as §1
OVCAR-3 = assay: Growth inhibition of human OVCAR3 cells assessed tumor cell growth at 10^-5 M; summary of the method: as §1
OVCAR-4 = assay: Growth inhibition of human OVCAR4 cells assessed tumor cell growth at 10^-5 M; summary of the method: as §1
OVCAR-5 = assay: Growth inhibition of human OVCAR5 cells assessed tumor cell growth at 10^-5 M; summary of the method: as §1
OVCAR-8 = assay: Growth inhibition of human OVCAR8 cells assessed tumor cell growth at 10^-5 M; summary of the method: as §1
NCI/ADR-RES = assay: Growth inhibition of human NCI/ADR-RES cells assessed tumor cell growth at 10^-5 M; summary of the method: as §1
SK-OV-3 = assay: Growth inhibition of human SKOV3 cells assessed tumor cell growth at 10^-5 M; summary of the method: as §1
786-0 = assay: Growth inhibition of human 786-0 cells assessed tumor cell growth at 10^-5 M; summary of the method: as §1
A498 = assay: Growth inhibition of human A498 cells assessed tumor cell growth at 10^-5 M; summary of the method: as §1
ACHN = assay: Growth inhibition of human ACHN cells assessed tumor cell growth at 10^-5 M; summary of the method: as §1
CAKI-1 = assay: Growth inhibition of human Caki1 cells assessed tumor cell growth at 10^-5 M; summary of the method: as §1
RXF 393 = assay: Growth inhibition of human RXF393 cells assessed tumor cell growth at 10^-5 M; summary of the method: as §1
SN12C = assay: Growth inhibition of human SN12C cells assessed tumor cell growth at 10^-5 M; summary of the method: as §1
TK-10 = assay: Growth inhibition of human TK10 cells assessed tumor cell growth at 10^-5 M; summary of the method: as §2
UO-31 = assay: Growth inhibition of human UO31 cells assessed tumor cell growth at 10^-5 M; summary of the method: as §2
PC-3 = assay: Growth inhibition of human PC3 cells assessed tumor cell growth at 10^-5 M; summary of the method: as §1
DU-145 = assay: Growth inhibition of human DU145 cells assessed tumor cell growth at 10^-5 M; summary of the method: as §1
MCF7 = assay: Growth inhibition of human MCF7 cells assessed tumor cell growth at 10^-5 M; summary of the method: as §1
MDA-MB-231 = assay: Growth inhibition of human MDA-MB-231 cells assessed tumor cell growth at 10^-5 M; summary of the method: as §1
[2] = Growth inhibition of human Hs 578T cells assessed tumor cell growth at 10^-5 M; summary of the method: as §1
BT-549 = assay: Growth inhibition of human BT549 cells assessed tumor cell growth at 10^-5 M; summary of the method: as §1
T47D = assay: Growth inhibition of human T47D cells assessed tumor cell growth at 10^-5 M; summary of the method: as §2
MDA-MB-468 = assay: Growth inhibition of human MDA-MB-468 cells assessed tumor cell growth at 10^-5 M; summary of the method: as §1

## CC1=NN(c2cccc(Cl)c2)C(=O)/C1=C\c1cn(C(=O)c2ccc(Cl)cc2)c2ccccc12
CCRF-CEM
  Activity: 118.43%
HL-60(TB)
  Activity: 117.42%
K562
  Activity: 107.93%
MOLT-4
  Activity: 99.47%
[1]
  Activity: 97.03%
SR
  Activity: 96.12%
A549
  Activity: 96.27%
EKVX
  Activity: 79.35%
HOP-62
  Activity: 94.61%
HOP-92
  Activity: 99.69%
NCI-H226
  Activity: 86.8%
NCI-H23
  Activity: 91.24%
NCI-H322M
  Activity: 109.45%
NCI-H460
  Activity: 109.18%
NCI-H522
  Activity: 100.77%
COLO 205
  Activity: 113.51%
HCC 2998
  Activity: 108.88%
HCT-116
  Activity: 100.16%
HCT-15
  Activity: 91.41%
HT-29
  Activity: 101.17%
KM12
  Activity: 93.09%
SW-620
  Activity: 99.26%
SF-268
  Activity: 98.24%
SF-295
  Activity: 102.34%
SF-539
  Activity: 97.75%
SNB-19
  Activity: 99.84%
SNB-75
  Activity: 80.97%
U-251
  Activity: 94.02%
LOX IMVI
  Activity: 90.49%
Malme-3M
  Activity: 101.23%
M14
  Activity: 96.55%
MDA-MB-435
  Activity: 120.68%
SK-MEL-2
  Activity: 105.09%
SK-MEL-28
  Activity: 112.94%
SK-MEL-5
  Activity: 90.74%
UACC-257
  Activity: 105.58%
UACC-62
  Activity: 90.62%
IGROV-1
  Activity: 75.7%
OVCAR-3
  Activity: 97.57%
OVCAR-4
  Activity: 99.58%
OVCAR-5
  Activity: 97.61%
OVCAR-8
  Activity: 98.63%
NCI/ADR-RES
  Activity: 107.61%
SK-OV-3
  Activity: 91.35%
786-0
  Activity: 104.1%
A498
  Activity: 123.09%
ACHN
  Activity: 88.25%
CAKI-1
  Activity: 92.37%
RXF 393
  Activity: 94.47%
SN12C
  Activity: 92.22%
TK-10
  Activity: 167.41%
UO-31
  Activity: 76.43%
PC-3
  Activity: 95.29%
DU-145
  Activity: 104.66%
MCF7
  Activity: 87.82%
MDA-MB-231
  Activity: 87.79%
[2]
  Activity: 92.29%
BT-549
  Activity: 95.84%
T47D
  Activity: 79.84%
MDA-MB-468
  Activity: 103.55%
